Among the data in ChEMBL document CHEMBL3124769, “Synthesis and antitumor activities of novel dipeptide derivatives derived from dehydroabietic acid” (Bioorg Med Chem Lett, 2014) are Activity and IC50 values, retold here.

For test [1], the system named is HeLa. Kind of test: Induction of apoptosis in human HeLa cells after 12 hrs using annexin V/propidium iodide staining by flow cytometry. It counts as functional, cell-based. In outline:
(§1)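 HeLa cells were treated at 5 or 10 µM for 12 h, with untreated cells run alongside for 12 h. Cells were washed in cold PBS and resuspended in binding buffer. They were stained with Annexin V-FITC, then PI, for 20 min in the dark and run on a flow cytometer. Quadrants: Q2 necrotic/late apoptotic, Q3 normal, Q4 early apoptotic. Apoptosis ratio = early + late.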

Test [2] has as its system HeLa. The test is described as follows: Induction of apoptosis in human HeLa cells assessed as activation of caspase 3/9 by spectrophotometry analysis. It counts as functional, cell-based. The conditions noted are these: TDE = time-dependent effect. In short, it runs like this:
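Caspase-3 and caspase-9 activities in treated HeLa cells were measured spectrophotometrically at time points from 3 to 24 h and compared with untreated controls.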

Test [3] has as its system HeLa. The test is described as follows: Induction of apoptosis in human HeLa cells at 10 uM after 12 to 24 hrs by acridine orange/ethidium bromide staining. It is filed as functional, cell-based. In outline:
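HeLa cells were seeded at 5×10⁴ cells/mL on coverslips and fed fresh medium with 10% FBS. They were treated at 10 µM for 12 and 24 h, with an untreated 24 h control. Coverslips were inverted onto AO/EB stain and examined by fluorescence microscopy. Scoring: green = live, green-yellow = early apoptotic, orange = late apoptotic/necrotic.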

The subject of the next test is NCI-H460. Kind of test: Cytotoxicity against human NCI-H460 cells after 48 hrs by MTT assay. It counts as functional, cell-based. The conditions noted are these: NCI-H460, 48 h. In short, it runs like this:
(§2)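 Cells from the six lines were plated and left to adhere for 24 h. They were then exposed to compounds at 100 to 0.01 µM for 48 h. After that the medium was replaced with complete medium and viability was read by MTT. IC50 came from the concentration series, and each experiment was done three times.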

For test [4], the system named is HeLa. Kind of test: Cytotoxicity against human HeLa cells after 48 hrs by MTT assay. It is filed as functional, cell-based. In short, it runs like this: as §2
The subject of test [5] is HeLa. Kind of test: Induction of apoptosis in human HeLa cells assessed as necrotic cells at 5 uM after 12 hrs using annexin V/propidium iodide staining by flow cytometry (reference value: 2.1%). It counts as functional. In outline: as §1
Test [6] concerns HeLa. Kind of test: Induction of apoptosis in human HeLa cells assessed as apoptotic morphology at 10 uM after 12 to 24 hrs by Hoechst 33258 staining. It counts as functional, cell-based. In short, it runs like this: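 HeLa cells on coverslips were treated at 10 µM for 12 and 24 h, with an untreated 24 h control. They were fixed in 4% paraformaldehyde for 10 min, washed in PBS, stained with Hoechst 33258 for 5 min and washed again. Nuclei were viewed under fluorescence at 350 nm excitation and 460 nm emission.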

In test [7] the test system is HeLa. The test is described as follows: Induction of apoptosis in human HeLa cells assessed as apoptotic ratio at 5 uM after 12 hrs using annexin V/propidium iodide staining by flow cytometry (reference value: 2.3%). It counts as functional. In outline:
as §1

In the next test the test system is HepG2. Kind of test: Cytotoxicity against human HepG2 cells after 48 hrs by MTT assay. It is filed as functional, cell-based. The conditions noted are these: HepG2, 48 h. In outline:
as §2

The subject of the next test is SK-OV-3. The test is described as follows: Cytotoxicity against human SKOV3 cells after 48 hrs by MTT assay. It is filed as functional, cell-based. As to conditions: SK-OV-3, 48 h. In outline: as §2
The subject of test [8] is HeLa. Kind of test: Induction of apoptosis in human HeLa cells assessed as change in mitochondrial membrane potential at 10 uM after 12 to 24 hrs by JC-1 staining. It is filed as functional, cell-based. In short, it runs like this: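 HeLa cells were exposed at 10 µM for 12 and 24 h, with an untreated 24 h control, then stained with JC-1. Monomers were excited at 514 nm (read 515–545 nm, green) and aggregates at 585 nm (read 570–600 nm, red). Depolarization was taken as a rise in the green/red intensity ratio.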

The test system of test [9] is HeLa. Kind of test: Induction of apoptosis in human HeLa cells assessed as early apoptotic cells at 5 uM after 12 hrs using annexin V/propidium iodide staining by flow cytometry (reference value: 3.8%). It counts as functional. In outline: as §1
Test [10] has as its system HeLa. Kind of test: Induction of apoptosis in human HeLa cells assessed as release of ROS at 5 to 10 uM after 12 hrs by fluorescence microscopic analysis. It is filed as functional, cell-based. In outline:
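HeLa cells were given 5 or 10 µM for 12 h, with an untreated control handled the same way. Intracellular ROS was visualized by fluorescence microscopy using the probe 2,7-dichlorofluorescein diacetate.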

Test [11] deals with HeLa. The test is described as follows: Induction of apoptosis in human HeLa cells assessed as necrotic cells at 10 uM after 12 hrs using annexin V/propidium iodide staining by flow cytometry (reference value: 2.1%). It counts as functional. In outline: as §1
Test [12] deals with HeLa. The test is described as follows: Induction of apoptosis in human HeLa cells assessed as release of mitochondrial cytochrome c into cytosol at 5 to 10 uM after 12 hrs by fluorescence microscopic analysis. It counts as functional, cell-based.
A short description of test [13]: Cytotoxicity against human Bel7404 cells after 48 hrs by MTT assay. It counts as functional, cell-based. As to conditions: BEL-7404, 48 h. In short, it runs like this: as §2
The test system of test [14] is HeLa. Kind of test: Induction of apoptosis in human HeLa cells assessed as DNA fragmentation at 10 uM after 12 to 24 hrs by TUNEL assay. It counts as functional, cell-based. In outline: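 After 12 and 24 h at 10 µM, HeLa cells (untreated 24 h control) were fixed in 4% paraformaldehyde and permeabilized with 0.1% Triton X-100. Fragmented DNA 3′-ends were labeled with FITC-dUTP using a TUNEL kit. Cells were imaged by fluorescence microscopy at 488 nm excitation and 530 nm emission.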

In test [15] the test system is HeLa. Kind of test: Induction of apoptosis in human HeLa cells assessed as apoptotic ratio at 10 uM after 12 hrs using annexin V/propidium iodide staining by flow cytometry (reference value: 2.3%). It is filed as functional. In short, it runs like this:
as §1

For test [16], the system named is HeLa. Kind of test: Induction of apoptosis in human HeLa cells assessed as early apoptotic cells at 10 uM after 12 hrs using annexin V/propidium iodide staining by flow cytometry (reference value: 3.8%). It counts as functional. In short, it runs like this:
as §1

Test [17] deals with HeLa. Kind of test: Induction of apoptosis in human HeLa cells assessed as DNA fragmentation at 5 to 15 uM after 24 hrs by agarose gel electrophoresis analysis. It counts as functional, cell-based. In outline: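 HeLa cells were exposed for 24 h at 5, 10 or 15 µM alongside untreated cells. Total cellular DNA was extracted and run on agarose gel electrophoresis to look for a nucleosome-sized ladder (~180–200 bp fragments).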

Another test deals with HCT-116. The test is described as follows: Cytotoxicity against human HCT116 cells after 48 hrs by MTT assay. The conditions noted are these: HCT-116, 48 h. It counts as functional, cell-based. In outline: as §2

SMILES strings stand for the structures. Activity calls are given as the source filed them. The rule behind the calls is not given here.

`COc1ccc(NC(=O)[C@@H](Cc2ccccc2)NC(=O)[C@]2(C)CCC[C@]3(C)c4ccc(C(C)C)cc4CC[C@@H]23)cc1`: the Activity result with HeLa [1] was “Dose-dependent effect”; in the test on HeLa [2], “tde”; in the test on HeLa [5] it was 3.2%; in the test with HeLa [7] it was 12.6%; in the test on HeLa [9] it was 9.4%; with HeLa [11], 14.5%. For the same molecule, the values for the Activity in the test on HeLa [15] and in the test on HeLa [16] were 33.7% and 19.2%, respectively. Moreover, the result in the test on HeLa [3], in the test with HeLa [6], with HeLa [8], in the test on HeLa [10], in the test with HeLa [12] and in the test on HeLa [14] was Active. For the same molecule, the outcome with HeLa [17] was Active. Also, the IC50 in the test on NCI-H460 turned out to be 17.2 µM; with HeLa [4], 4.94 µM; with HepG2 it was 12.4 µM; in the test with SK-OV-3, 23.8 µM; in test [13], 15.3 µM; in the test on HCT-116, 15.7 µM.
